Sampled rows, rich in hits. Any-hit rate of the full collection: about 3%.
Wnt act – activators of Wnt/beta-catenin signaling; AID 743398; activation, % at 9.35 µM; Wnt/beta-catenin reporter cell assay, activator, plate reader; 1.2% of 300,000 active; in the data active = activation above about 30%, passing the limit was not always enough;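 also: 0% = neutral control wells and 100% = positive control wells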
NSD2 HMT inh – blocks human histone methyltransferase NSD2. O96028. NSD2 peptide methylation, AlphaScreen, 120 min. inhibition, % at 12.5 µM. 0.54% of 310,000 active; in the data active = inhibition above about 50%
CASP6 VEID inh – blocks human caspase-6 cleavage activity | P55212 | inhibition, % at 12.5 µM | purified caspase-6, Z-VEID-R110 cleavage fluorescence | AID 686996 | 0.53% of 350,000 active;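 active = mean inhibition across replicates at least about 35%, with every replicate also reaching that limit, limit read from the data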;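 also: 0% = median of neutral control wells and 100% = no fluorescence left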
Target sequence (P55212 24-179 limits assumed): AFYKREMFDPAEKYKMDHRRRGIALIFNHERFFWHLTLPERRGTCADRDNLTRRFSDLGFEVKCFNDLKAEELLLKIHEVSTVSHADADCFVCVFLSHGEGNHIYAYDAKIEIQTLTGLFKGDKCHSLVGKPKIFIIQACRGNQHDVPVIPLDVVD
Target sequence (P55212 194-293 limits assumed): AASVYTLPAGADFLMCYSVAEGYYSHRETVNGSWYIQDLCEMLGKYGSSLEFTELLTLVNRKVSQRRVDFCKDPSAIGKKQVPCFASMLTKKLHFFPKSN
Xi reactivation – X-chromosome reactivation activator. XiGFP mouse fibroblasts, % GFP-positive cells imaging, 3 d; cells co-treated with 5-aza-dC sensitizer; scaled so ellipticine positive control = 100%. activation, % at 7.58 µM. 0.055% of 360,000 active;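 active = mean normalized replicate activation at least 10% and every replicate at or above 10%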;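 also: 0% = median of on-plate neutral control wells and 100% = ellipticine 6 µM median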
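Material: XiGFP fibroblasts, SV40-immortalized; Buffer or medium: DMEM containing 5-aza-dC; Compound dosing: single point; Times: 3 days compound exposure.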
esBAF inh – blocks esBAF chromatin remodeling in mouse ES cells | Bmi1-luciferase knock-in reporter, 24 h; 100% = twice the neutral-well signal | reporter increase, % at 12.5 µM | 2% of 350,000 active; in the data active = activation above about 40%;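 also: 0% = median of the plate's neutral control wells and 100% = double that signal; a rise in the Bmi1 reporter signal indicates esBAF inhibition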
MITF TRPM1 HTS – MITF TRPM1 promoter activation in melanoma cells; SK-MEL-5 TRPM1-promoter luciferase, 24 h; % of positive control, neutral wells = 0; activation, % at 12.5 µM; 0.75% of 300,000 active; AID 588334;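 active = mean activation of at least 80% with every replicate also reaching 80%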;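 also: 0% = neutral control wells and 100% = parthenolide positive control wells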
Active calls of the source: *; u = inconclusive; x = no result shown.

SMILES | Wnt act | NSD2 HMT inh | CASP6 VEID inh | Xi reactivation | esBAF inh | MITF TRPM1 HTS
CCCN1C[C@H](C)[C@@H](OC)CN(C)C(=O)c2cc(NC(=O)NC3CCCC3)ccc2OC[C@H]1C | x | x | x | 0 | x | x
C[C@H](CO)N1C[C@H](C)[C@H](CN(C)Cc2ccc(C(=O)O)cc2)OCCCC[C@H](C)Oc2ccc(NC(=O)Nc3ccccc3)cc2C1=O | x | x | 0 | 0 | -8 | x
O=C(N/N=C/c1ccco1)c1cc(-c2ccc3ccccc3c2)n[nH]1 | x | 1 | x | x | 60* | 8
NC(=O)c1ccsc1NC(=O)CSc1ccccc1F | 25 | 1 | 3 | x | 75* | 61
CCNC(=O)C[C@@H]1CC[C@@H]2[C@H](COc3ccc(NC(=O)c4ccccc4Cl)cc3C(=O)N2C)O1 | x | x | x | 0 | -3 | x
COc1ccccc1OCC(=O)N/N=C1\CCCCc2ccccc21 | 4 | -4 | 0 | 0 | 7 | 8
CC(=O)/C(N=Nc1c(C)n(C)n(-c2ccccc2)c1=O)=C(\C)O | 0 | -7 | 11 | 0 | x | -3
COc1ccc2c3c(n(C)c2c1)[C@H](CO)N(C(=O)c1ccc(F)cc1)CC31CCN(CC2CC2)CC1 | x | x | x | 0 | x | x
Clc1ccc(-n2nnc(-c3cccnc3Cl)n2)cc1Cl | 30 | x | 16 | 0 | 55* | 95*
CN(C(=O)CSc1ncnc2sccc12)C1CCCCC1 | 47* | -2 | 0 | 0 | 75* | 72
O=C(NCC[C@@H]1CC[C@@H](NC(=O)c2ccc3c(c2)OCO3)[C@H](CO)O1)Nc1ccc(Cl)cc1 | x | x | -1 | 0 | 63* | x
COc1ccc(CN2C[C@H](C)[C@H](OC)CN(C)C(=O)c3cc(NC(=O)c4nc5ccccc5s4)ccc3OC[C@@H]2C)cc1 | x | x | 0 | 0 | -2 | x
Cc1nc2ccc(S(=O)(=O)Nc3cccc(-c4nc5cccnc5s4)c3C)cc2s1 | -6 | x | -3 | 0 | -9 | -5
Nc1cc(Nc2ccc(Br)cc2)nc(N)n1 | 39* | 3 | -1 | 0 | x | u
COc1ccc(-c2c(C)nc3c(-c4ccsc4)cnn3c2N)cc1 | 29 | 0 | -1 | 0 | 10 | 94*
CCSc1nnc(-c2c[nH]c3ccccc23)o1 | x | -2 | x | x | 49* | 45
Fc1cccc(/C=N/Nc2cc(N3CCOCC3)ncn2)c1 | 26 | 28 | -3 | 0 | 26 | 98*
CSc1ccccc1C(=O)N1CCc2ccc(NC(=O)c3ccccn3)cc2C1 | 0 | 0 | 1 | 0 | 46* | x
Cn1c2ccccc2c(=O)c2ccc(-c3ccc4c(c3)OCO4)cc21 | 41* | x | 0 | 0 | 49* | 84*
COc1cccc(CNC(=O)CCCn2ccc3cc(S(=O)(=O)N4CCCC4)ccc32)c1 | -2 | -13 | 3 | 0 | 13 | -6
COc1ccc2cc(C(N)=O)c(=Nc3ccccc3)oc2c1 | u | 0 | -4 | 1 | x | 102*
Cc1cccc(-c2noc(CCc3ccccc3)n2)c1 | u | x | 2 | 0 | 63* | x
C[C@@H]1CN([C@H](C)CO)C(=O)Cc2cc(NC(=O)C3CC3)ccc2O[C@H]1CN(C)C(=O)Nc1ccc(F)cc1 | x | x | 0 | -1 | 2 | x
CSCCC(=O)Nc1ccc(C(C)=O)cc1 | -1 | -1 | 0 | x | 53* | 39
CCC(=O)N1CC2(C1)CN(Cc1ccc(OC)cc1)[C@@H](CO)c1[nH]c3cc(OC)ccc3c12 | x | x | x | 0 | x | x
SMILES | Wnt act | NSD2 HMT inh | CASP6 VEID inh | Xi reactivation | esBAF inh | MITF TRPM1 HTS
CCCNC(=O)C[C@@H]1CC[C@H]2[C@H](COc3ccc(NC(=O)C4CCOCC4)cc3C(=O)N2C)O1 | x | x | 2 | 0 | -1 | x
O=C(O)C/C(=C\c1ccc2c(c1)OCO2)c1nc2ccccc2s1 | 1 | 2 | 4 | 0 | 4 | 24
CCOC(=O)C(=O)N/N=C/c1ccco1 | -2 | 4 | 36* | 0 | x | x
S=C(Nc1ccccc1)Nc1ccccn1 | 0 | 3 | 1 | 0 | 20 | x
O=C1Nc2c(Cl)cc(Cl)cc2C1=O | -2 | 118* | 7 | 0 | -1 | -43
O=C(NCCCN1CCCC1)c1ccc2c(c1)N(Cc1cccc(Cl)c1)C(=O)c1ccccc1S2(=O)=O | -9 | 11 | 65* | 0 | -8 | x
O=[N+]([O-])c1ccc(Sc2n[nH]c(-c3ccccc3)n2)nc1 | 12 | 1 | x | x | 51* | x
O=C(O)c1cc(Nc2cc(Cl)c3nonc3c2[N+](=O)[O-])ccc1O | -1 | 16 | 49* | 0 | -1 | 7
O=C(Nc1ccc2c(c1)OCO2)N1CCCc2ccccc21 | 36* | 1 | -2 | 0 | u | 31
COc1ccc(NC(=O)N2CC3(C2)CN(C(=O)C2CCC2)[C@H](CO)c2c3c3ccc(OC)cc3n2C)cc1 | x | x | 0 | 0 | x | x
CCCNC(=O)N1C[C@H](C)[C@@H](OC)CN(C)C(=O)c2ccc(NS(C)(=O)=O)cc2OC[C@H]1C | x | x | 3 | 0 | -2 | x
O=S(=O)(N[C@H]1CC[C@@H](CCn2cc(-c3cccnc3)nn2)O[C@@H]1CO)c1ccc(F)cc1 | x | x | 3 | 0 | -5 | x
O=C(NCc1ccc(F)cc1)c1cccs1 | 0 | -5 | -1 | 0 | -5 | 2
CC(C)c1ccc2nc(N)sc2c1 | 11 | 1 | 1 | 0 | -5 | 92*
Cc1cc(N)n2ncc(-c3ccc(F)cc3)c2n1 | x | -4 | x | x | 58* | 73
[O-]/[N+](=N\Nc1ccc(Cl)cc1)c1ccccc1 | 3 | 5 | 2 | 0 | 52* | 75
COc1ccc([C@@H]2C/C=C\C[C@@H](c3cccc(Cl)c3)NC(=O)[C@@H](c3ccccc3)CC(=O)N2)c(OC)c1 | x | x | x | 0 | x | x
COc1ccccc1N1C(=N)S/C(=C\c2ccc(-c3ccccc3C(=O)O)o2)C1=O | -3 | 1 | 11 | 0 | 0 | -27
CC(=O)Oc1cccc2c1C(=O)c1c(OC(C)=O)cc(C(=O)O)cc1C2=O | 1 | x | x | 0 | -9 | -15
COc1ccc(-c2nnc(SCC(=O)Nc3cccc(Cl)c3)o2)cc1 | 46* | 0 | x | x | 33 | x
CS/C(N)=N/C(=S)Nc1cccc(Cl)c1 | 45* | -1 | 1 | 0 | x | 27
CC(c1nccs1)N(C)C(=O)c1cn(Cc2cccc3ccccc23)nn1 (stereo not drawn) | 8 | -4 | 2 | 0 | 48* | 43
Cc1ccc(N/N=C(\C#N)C(N)=S)c(C)c1 | x | 9 | x | 0 | x | 8
COc1ccccc1NC(=O)C(C)OC(=O)CCNS(=O)(=O)c1ccc(C)c(C)c1 (stereo not drawn) | 1 | -1 | -1 | 0 | 6 | -2
O=C(N/N=C/c1ccc(Cl)cc1Cl)c1ccc2nc[nH]c2c1 | 3 | 3 | 0 | 0 | 28 | 2
CCCC(=O)N1CC2(C1)CN(C(=O)C1CCCCC1)[C@@H](CO)c1[nH]c3cc(OC)ccc3c12 | x | x | -3 | 0 | x | x
CCOC(=O)c1ccc(N2Cc3ccccc3C2=NC(=O)c2cccs2)cc1 | 21 | -2 | x | 0 | x | 112*
Cc1ccc(NC(=O)CN2C(=O)S/C(=C\c3cccn3-c3cccc(C(=O)O)c3)C2=O)cc1C | -1 | 1 | 1 | 0 | x | 3

Assay outcomes deposited in PubChem by Broad Institute.
